Results reported in ChEMBL document CHEMBL5724801, “EUbOPEN Chemogenomics Library - Multiplex” (2024).
Values joined by “and” are separate entries in the source; they are usually repeats but may differ in a detail not shown here. Identical values can stand only once.

Columns and labels:
Fibroblast = assay: Multiplex assay against human fibroblast; format: toxicity, cell-based
Procedure, shortened: (§1)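 Live cells were stained at seeding with Hoechst33342, BioTracker Green Microtubule Cytoskeleton Dye, MitoTracker Red and Annexin V Alexa Fluor 680, then imaged on a CQ1 microscope at 37°C and 5% CO2 after compound addition. CellPathfinder machine-learning gating split cells into Hoechst high-intensity objects or normal cells. Normal cells were split into healthy, pyknosed or fragmented nuclei, and pyknosed cells into mitotic or apoptotic. Tubulin, mitochondrial-mass and membrane-permeability phenotypes are per cents of healthy-nucleus cells.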

HEK-293T = assay: Multiplex assay against HEK293T; format: toxicity, cell-based; details: human; procedure, shortened: as §1
[1] = 12 h, 1 µM, compound concentration 1 uM
[2] = 12 h, 10 µM, compound concentration 10 uM
[3] = 24 h, 1 µM, compound concentration 1 uM
[4] = 24 h, 10 µM, compound concentration 10 uM
[5] = 48 h, 1 µM, compound concentration 1 uM
[6] = 48 h, 10 µM, compound concentration 10 uM

In the case of `CCCC(CCC)C(=O)O` [VALPROIC ACID], the “Population Apoptotic (%)” value (Fibroblast; [1]) is reported as 42% and 57%, the “Population Fragmented Nuclei (%)” value (Fibroblast; [1]) is reported as 13% and 20% and the “Population Healthy Nuclei (%)” value (Fibroblast; [1]) is reported as 65% and 47%. For the same compound, the “Population Hoechst High Intensity Objects (%)” value (Fibroblast; [1]) was 3% and 8%, the “Population Membrane Permeable-Phenotype (%)” value (Fibroblast; [1]) was 2% and 10% and the “Population Mitotic Cells (%)” value (Fibroblast; [1]) was 57% and 42%. For the same compound, the “Population Normal (%)” value (Fibroblast; [1]) was 96% and 91%, the “Population Pyknosed Nuclei (%)” value (Fibroblast; [1]) was 21% and 31% and the “Population Tubulin-Different-Phenotype (%)” value (Fibroblast; [1]) was 27% and 49%. The “Population Apoptotic (%)” value (Fibroblast; [2]) was 30% and 43%, the “Population Fragmented Nuclei (%)” value (Fibroblast; [2]) was 29% and 16% and the “Population Healthy Nuclei (%)” value (Fibroblast; [2]) was 60% and 53%. The “Population Hoechst High Intensity Objects (%)” value (Fibroblast; [2]) was 4% and 2%, the “Population Membrane Permeable-Phenotype (%)” value (Fibroblast; [2]) was 1% and 4% and the “Population Mitochondria Different-Phenotype (%)” value (Fibroblast; [2]) was 3% and 8%. The “Population Mitotic Cells (%)” value (Fibroblast; [2]) was 70% and 56%, the “Population Normal (%)” value (Fibroblast; [2]) was 95% and 97% and the “Population Tubulin-Different-Phenotype (%)” value (Fibroblast; [2]) was 16% and 41%. For the same compound, the “Population Apoptotic (%)” value (Fibroblast; [3]) was 42% and 48%, the “Population Fragmented Nuclei (%)” value (Fibroblast; [3]) was 11% and 22% and the “Population Healthy Nuclei (%)” value (Fibroblast; [3]) was 69% and 53%. For the same compound, the “Population Hoechst High Intensity Objects (%)” value (Fibroblast; [3]) was 5% and 7%, the “Population Membrane Permeable-Phenotype (%)” value (Fibroblast; [3]) was 1% and 3% and the “Population Mitochondria Different-Phenotype (%)” value (Fibroblast; [3]) was 2% and 7%. The “Population Mitotic Cells (%)” value (Fibroblast; [3]) was 57% and 51%, the “Population Normal (%)” value (Fibroblast; [3]) was 95% and 92% and the “Population Pyknosed Nuclei (%)” value (Fibroblast; [3]) was 19% and 24%. The “Population Tubulin-Different-Phenotype (%)” value (Fibroblast; [3]) was 22% and 54%, the “Population Apoptotic (%)” value (Fibroblast; [4]) was 50% and 38% and the “Population Fragmented Nuclei (%)” value (Fibroblast; [4]) was 27% and 30%. The “Population Healthy Nuclei (%)” value (Fibroblast; [4]) was 66% and 46%, the “Population Hoechst High Intensity Objects (%)” value (Fibroblast; [4]) was 6% and 3% and the “Population Membrane Permeable-Phenotype (%)” value (Fibroblast; [4]) was 0% and 5%. For the same compound, the “Population Mitochondria Different-Phenotype (%)” value (Fibroblast; [4]) was 1% and 4%, the “Population Mitotic Cells (%)” value (Fibroblast; [4]) was 50% and 61% and the “Population Normal (%)” value (Fibroblast; [4]) was 93% and 96%. For the same compound, the “Population Tubulin-Different-Phenotype (%)” value (Fibroblast; [4]) was 21% and 41%, the “Population Apoptotic (%)” value (Fibroblast; [5]) was 55% and 48% and the “Population Fragmented Nuclei (%)” value (Fibroblast; [5]) was 18% and 36%. For the same compound, the “Population Healthy Nuclei (%)” value (Fibroblast; [5]) was 66% and 44%, the “Population Hoechst High Intensity Objects (%)” value (Fibroblast; [5]) was 7% and the “Population Membrane Permeable-Phenotype (%)” value (Fibroblast; [5]) was 0% and 4%. The “Population Mitochondria Different-Phenotype (%)” value (Fibroblast; [5]) was 1% and 7%, the “Population Mitotic Cells (%)” value (Fibroblast; [5]) was 44% and 51% and the “Population Normal (%)” value (Fibroblast; [5]) was 92%. The “Population Pyknosed Nuclei (%)” value (Fibroblast; [5]) was 14% and 19%, the “Population Tubulin-Different-Phenotype (%)” value (Fibroblast; [5]) was 19% and 55% and the “Population Apoptotic (%)” value (Fibroblast; [6]) was 60%. The “Population Fragmented Nuclei (%)” value (Fibroblast; [6]) was 30% and 33%, the “Population Healthy Nuclei (%)” value (Fibroblast; [6]) was 60% and 51% and the “Population Hoechst High Intensity Objects (%)” value (Fibroblast; [6]) was 1% and 5%. For the same compound, the “Population Membrane Permeable-Phenotype (%)” value (Fibroblast; [6]) was 0% and 6%, the “Population Mitochondria Different-Phenotype (%)” value (Fibroblast; [6]) was 1% and 5% and the “Population Mitotic Cells (%)” value (Fibroblast; [6]) was 40% and 39%. The “Population Normal (%)” value (Fibroblast; [6]) was 98% and 94%, the “Population Pyknosed Nuclei (%)” value (Fibroblast; [6]) was 8% and 15% and the “Population Tubulin-Different-Phenotype (%)” value (Fibroblast; [6]) was 18% and 46%. For the same compound, the “Population Apoptotic (%)” value (HEK-293T; [1]) was 39% and 28%, the “Population Fragmented Nuclei (%)” value (HEK-293T; [1]) was 6% and 5% and the “Population Healthy Nuclei (%)” value (HEK-293T; [1]) was 81% and 79%. For the same compound, the “Population Hoechst High Intensity Objects (%)” value (HEK-293T; [1]) was 6% and 5%, the “Population Membrane Permeable-Phenotype (%)” value (HEK-293T; [1]) was 0% and the “Population Mitochondria Different-Phenotype (%)” value (HEK-293T; [1]) was 29% and 46%. For the same compound, the “Population Mitotic Cells (%)” value (HEK-293T; [1]) was 60% and 71%, the “Population Normal (%)” value (HEK-293T; [1]) was 93% and 94% and the “Population Pyknosed Nuclei (%)” value (HEK-293T; [1]) was 12% and 15%. The “Population Tubulin-Different-Phenotype (%)” value (HEK-293T; [1]) was 20% and 16%, the “Total Cell Count” value (HEK-293T; [1]) was 513 and 367 and the “Population Apoptotic (%)” value (HEK-293T; [2]) was 34% and 44%. For the same compound, the “Population Fragmented Nuclei (%)” value (HEK-293T; [2]) was 6% and 7%, the “Population Healthy Nuclei (%)” value (HEK-293T; [2]) was 82% and 81% and the “Population Hoechst High Intensity Objects (%)” value (HEK-293T; [2]) was 6%. For the same compound, the “Population Membrane Permeable-Phenotype (%)” value (HEK-293T; [2]) was 0%, the “Population Mitochondria Different-Phenotype (%)” value (HEK-293T; [2]) was 40% and 49% and the “Population Mitotic Cells (%)” value (HEK-293T; [2]) was 66% and 55%. For the same compound, the “Population Normal (%)” value (HEK-293T; [2]) was 93%, the “Population Pyknosed Nuclei (%)” value (HEK-293T; [2]) was 11% and the “Population Tubulin-Different-Phenotype (%)” value (HEK-293T; [2]) was 26% and 20%. The “Total Cell Count” value (HEK-293T; [2]) was 455 and 446, the “Population Apoptotic (%)” value (HEK-293T; [3]) was 28% and 45% and the “Population Fragmented Nuclei (%)” value (HEK-293T; [3]) was 8% and 6%. The “Population Healthy Nuclei (%)” value (HEK-293T; [3]) was 78% and 83%, the “Population Hoechst High Intensity Objects (%)” value (HEK-293T; [3]) was 4% and the “Population Membrane Permeable-Phenotype (%)” value (HEK-293T; [3]) was 1% and 0%. For the same compound, the “Population Mitochondria Different-Phenotype (%)” value (HEK-293T; [3]) was 22% and 26%, the “Population Mitotic Cells (%)” value (HEK-293T; [3]) was 71% and 54% and the “Population Normal (%)” value (HEK-293T; [3]) was 95%. For the same compound, the “Population Pyknosed Nuclei (%)” value (HEK-293T; [3]) was 12% and 9%, the “Population Tubulin-Different-Phenotype (%)” value (HEK-293T; [3]) was 16% and 10% and the “Total Cell Count” value (HEK-293T; [3]) was 663 and 469. For the same compound, the “Population Apoptotic (%)” value (HEK-293T; [4]) was 28% and 23%.
